# Assay results from ChEMBL document CHEMBL1139422, “Design, synthesis and biological evaluation of novel compounds with conjugated structure as anti-tumor agents” (Bioorg Med Chem, 2008).
# Active and inactive are the calls of the source. The rule behind the calls is not given here.
# Assays:
# [1] = test system: HepG2; assay: Antiproliferative activity against human HepG2 cells after 48 hrs by MTT assay; assay type: functional, cell-based; conditions: HepG2, 48 h
# Procedure, shortened: (§1)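 Cells seeded at 4000/well; compounds (10 mg/mL DMSO stock, diluted in medium) added 24 h after seeding, in duplicate. Incubation 48 h at 37 °C, 5% CO2. MTT (20 µL of 5 mg/mL in PBS) then added for 4 h at 37 °C, and the signal read at 570 nm.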
# [2] = test system: U-937; assay: Induction of apoptosis in human U937 cells assessed as caspase 3 activation at 5 uM after 30 hrs by FACS analysis; assay type: functional, cell-based
# Procedure, shortened: (§2)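 U937 cells were grown in supplemented RPMI at 200,000 cells/mL. Compounds in DMSO were given at 5 µM for 24 h or 30 h, or at 0.5 µM for 28 h. Apoptosis was analysed by FACS. Values are means of independent duplicates.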
# [3] = test system: A549; assay: Antiproliferative activity against human A549 cells after 48 hrs by MTT assay; assay type: functional, cell-based; conditions: A549, 48 h; procedure, shortened: as §1
# [4] = test system: PC-3; assay: Antiproliferative activity against human PC3 cells after 48 hrs by MTT assay; assay type: functional, cell-based; conditions: PC-3, 48 h; procedure, shortened: as §1
# [5] = test system: U-937; assay: Increase in granulocytic differentiation in human U937 cells assessed as CD11c expression at 5 uM after 30 hrs by FACS analysis; assay type: functional, cell-based
# Procedure, shortened: (§3)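 U937 cells were grown in RPMI with 10% FCS, 10 mM Hepes and 2 mM glutamine at 200,000 cells/mL. Compounds in DMSO were given for 30 h (5 µM) or 28 h (0.5 µM). Cells were stained for surface antigen for 30 min at 4 °C in the dark, washed, and resuspended in PBS with propidium iodide. PI-positive cells were excluded from the FACS analysis. Values are means of independent quadruplicates.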
# [6] = test system: U-937; assay: Induction of monocytic differentiation in human U937 cells assessed as CD14 expression at 5 uM after 30 hrs by FACS analysis; assay type: functional, cell-based; procedure, shortened: as §3
# [7] = test system: HCT-116; assay: Antiproliferative activity against human HCT116 cells after 48 hrs by MTT assay; assay type: functional, cell-based; conditions: HCT-116, 48 h; procedure, shortened: as §1
# [8] = biological target: Histone deacetylase 1 (Homo sapiens, UniProt Q13547); assay: Inhibition of human recombinant HDAC1 using Fluor de Lys as substrate by fluorimetric assay
# Procedure, shortened: (§4)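 Purified recombinant HDAC1 or HDAC4 was incubated with acetylated-lysine Fluor de Lys substrate, with or without inhibitor. Developer was then added to give the fluorophore, and fluorescence was read. IC50 values are means of at least three experiments. SI is IC50(HDAC1)/IC50(HDAC4).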
# [9] = species on record: Homo sapiens; assay: Selectivity index, ratio of IC50 for human recombinant HDAC1 to IC50 for human recombinant HDAC4; procedure, shortened: as §4
# [10] = biological target: Histone deacetylase 4 (Homo sapiens, UniProt P56524); assay: Inhibition of human recombinant HDAC4 using Fluor de Lys as substrate by fluorimetric assay; procedure, shortened: as §4
# [11] = test system: U-937; assay: Induction of p21waf1/CIP1 expression in human U937 cells after 24 hrs by Western blot analysis; assay type: functional, cell-based
# Procedure, shortened: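 U937 cells were treated for 24 h. Total protein extracts (50 µg) were run on a 15% polyacrylamide gel and blotted for p21 (1:500), with tubulin as the loading control.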
# [12] = test system: U-937; assay: Cell cycle arrest in human U937 cells assessed as accumulation at G1 phase at 5 uM after 24 hrs by flow cytometry; assay type: functional, cell-based
# Procedure, shortened: (§5)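 U937 cells were grown in RPMI with 10% FCS, penicillin/streptomycin, amphotericin-B, 10 mM Hepes and 2 mM glutamine, and held at 200,000 cells/mL. Cells were treated 24 h with compounds in DMSO. 2.5×10^5 cells were resuspended in hypotonic buffer (0.1% Triton X-100, 0.1% sodium citrate, 50 µg/mL PI, RNase A) for 30 min in the dark, then analysed by flow cytometry. Values are means of independent duplicates.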
# [13] = biological target: T1, Protein deacetylase HDAC6 (Homo sapiens) (UniProt Q9UBN7); assay: Inhibition of HDAC6 in human U937 cells assessed as induction of alpha-tubulin acetylation after 24 hrs by Western blot analysis; assay type: cell-based; conditions: U-937
# T1 sequence (whole entry): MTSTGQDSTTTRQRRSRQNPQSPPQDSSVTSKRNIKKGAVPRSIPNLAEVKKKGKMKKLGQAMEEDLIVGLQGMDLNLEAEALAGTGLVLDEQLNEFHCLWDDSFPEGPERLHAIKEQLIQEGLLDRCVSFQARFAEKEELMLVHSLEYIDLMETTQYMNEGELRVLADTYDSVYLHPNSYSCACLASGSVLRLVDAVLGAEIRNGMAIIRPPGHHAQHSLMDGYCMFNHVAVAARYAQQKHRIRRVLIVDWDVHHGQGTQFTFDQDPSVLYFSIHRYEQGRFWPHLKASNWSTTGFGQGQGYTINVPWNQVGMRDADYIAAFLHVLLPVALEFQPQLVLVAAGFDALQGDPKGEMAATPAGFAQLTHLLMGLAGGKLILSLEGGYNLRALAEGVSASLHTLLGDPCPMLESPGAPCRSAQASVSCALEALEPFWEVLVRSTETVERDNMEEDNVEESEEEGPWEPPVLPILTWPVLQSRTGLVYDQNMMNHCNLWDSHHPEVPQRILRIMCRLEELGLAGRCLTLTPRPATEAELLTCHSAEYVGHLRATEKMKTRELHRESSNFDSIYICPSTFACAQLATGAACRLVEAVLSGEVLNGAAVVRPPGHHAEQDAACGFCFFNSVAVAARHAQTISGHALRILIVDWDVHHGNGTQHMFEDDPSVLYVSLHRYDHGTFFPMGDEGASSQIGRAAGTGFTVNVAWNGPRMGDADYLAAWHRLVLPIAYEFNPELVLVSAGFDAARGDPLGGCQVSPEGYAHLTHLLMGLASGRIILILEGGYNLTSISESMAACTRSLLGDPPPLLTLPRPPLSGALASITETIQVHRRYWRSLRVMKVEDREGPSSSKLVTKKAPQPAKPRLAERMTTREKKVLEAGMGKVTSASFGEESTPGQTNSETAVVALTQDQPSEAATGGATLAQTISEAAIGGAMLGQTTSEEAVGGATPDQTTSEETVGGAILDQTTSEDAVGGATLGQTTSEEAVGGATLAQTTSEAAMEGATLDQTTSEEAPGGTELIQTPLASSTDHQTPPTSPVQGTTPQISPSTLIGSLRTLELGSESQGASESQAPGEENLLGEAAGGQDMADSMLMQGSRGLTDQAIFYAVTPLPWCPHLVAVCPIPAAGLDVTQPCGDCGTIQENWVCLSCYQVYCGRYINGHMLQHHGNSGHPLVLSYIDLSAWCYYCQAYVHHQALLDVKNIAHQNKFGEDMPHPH
# Procedure, shortened: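 U937 cells were treated for 24 h. Total protein extract (50 µg) was run on a 10% polyacrylamide gel and blotted for acetylated α-tubulin (1:500), with total ERK as the loading control.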
# [14] = test system: U-937; assay: Induction of apoptosis in human U937 cells assessed as caspase 3 activation at 5 uM after 24 hrs by FACS analysis; assay type: functional, cell-based; procedure, shortened: as §2
# [15] = biological target: Histone deacetylase; assay: Inhibition of human recombinant HDAC by fluorimetric assay; assay type: protein assay
# [16] = test system: U-937; assay: Increase in granulocytic differentiation in human U937 cells assessed as CD11c expression at 0.5 uM after 28 hrs by FACS analysis; assay type: functional, cell-based; procedure, shortened: as §3
# [17] = test system: U-937; assay: Cell cycle arrest in human U937 cells assessed as accumulation at S phase at 5 uM after 24 hrs by flow cytometry; assay type: functional, cell-based; procedure, shortened: as §5
# Chain of Histone deacetylase 1 (Q13547 whole entry): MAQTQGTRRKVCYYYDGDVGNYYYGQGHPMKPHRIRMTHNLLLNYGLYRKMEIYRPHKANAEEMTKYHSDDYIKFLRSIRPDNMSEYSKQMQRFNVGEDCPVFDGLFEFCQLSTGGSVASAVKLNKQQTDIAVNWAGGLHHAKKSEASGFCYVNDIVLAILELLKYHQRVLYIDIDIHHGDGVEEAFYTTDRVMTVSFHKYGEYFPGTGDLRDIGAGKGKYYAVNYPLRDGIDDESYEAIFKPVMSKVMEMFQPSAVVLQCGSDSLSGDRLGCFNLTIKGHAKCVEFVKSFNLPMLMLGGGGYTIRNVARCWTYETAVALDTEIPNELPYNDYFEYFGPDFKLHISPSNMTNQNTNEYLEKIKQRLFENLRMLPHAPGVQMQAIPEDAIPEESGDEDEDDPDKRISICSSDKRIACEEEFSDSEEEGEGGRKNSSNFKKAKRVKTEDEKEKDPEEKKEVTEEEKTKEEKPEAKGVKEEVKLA
# Chain of Histone deacetylase 4 (P56524 whole entry): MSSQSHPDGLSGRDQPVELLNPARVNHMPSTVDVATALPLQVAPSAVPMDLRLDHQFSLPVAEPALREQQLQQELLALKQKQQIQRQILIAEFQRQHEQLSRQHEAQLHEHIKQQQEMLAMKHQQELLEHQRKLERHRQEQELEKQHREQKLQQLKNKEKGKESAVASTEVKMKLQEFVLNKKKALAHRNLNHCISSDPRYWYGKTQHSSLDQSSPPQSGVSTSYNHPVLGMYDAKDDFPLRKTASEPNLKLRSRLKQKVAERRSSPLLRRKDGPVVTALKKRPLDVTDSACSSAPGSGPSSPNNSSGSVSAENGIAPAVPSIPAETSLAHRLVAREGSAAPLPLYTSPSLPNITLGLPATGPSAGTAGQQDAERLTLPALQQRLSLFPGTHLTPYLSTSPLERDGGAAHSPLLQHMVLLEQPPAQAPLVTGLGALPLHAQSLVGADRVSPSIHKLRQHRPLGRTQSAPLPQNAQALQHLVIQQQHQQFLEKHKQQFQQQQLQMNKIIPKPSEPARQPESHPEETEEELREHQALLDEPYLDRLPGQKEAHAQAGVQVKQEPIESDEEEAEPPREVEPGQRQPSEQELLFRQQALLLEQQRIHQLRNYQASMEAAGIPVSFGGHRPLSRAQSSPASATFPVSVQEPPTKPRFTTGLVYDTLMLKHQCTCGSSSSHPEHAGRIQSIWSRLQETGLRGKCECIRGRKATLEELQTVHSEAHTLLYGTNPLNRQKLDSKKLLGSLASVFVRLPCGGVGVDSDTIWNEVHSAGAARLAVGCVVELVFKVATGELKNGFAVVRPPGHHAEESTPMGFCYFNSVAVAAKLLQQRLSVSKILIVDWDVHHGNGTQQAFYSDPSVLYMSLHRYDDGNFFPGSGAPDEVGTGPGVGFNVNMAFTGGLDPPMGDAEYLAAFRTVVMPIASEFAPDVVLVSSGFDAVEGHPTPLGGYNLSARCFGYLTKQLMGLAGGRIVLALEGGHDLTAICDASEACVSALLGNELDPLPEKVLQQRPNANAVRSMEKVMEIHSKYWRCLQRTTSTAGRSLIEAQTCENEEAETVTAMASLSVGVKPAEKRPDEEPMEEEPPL
SMILES,IC50 [1] [µM],Activity [2],IC50 [3] [µM],IC50 [4] [µM],Activity [5],Activity [6],IC50 [7] [µM],IC50 [8] [µM],Ratio IC50 [9],IC50 [10] [µM],Activity [11],Activity [12],Activity [13],Activity [14],IC50 [15] [µM],Activity [16],Activity [17]
O=C(NO)c1ccc(/C=C/c2ccccc2O)o1,54,Active,79.2,91.3,Active,inactive,5.1,47.1,0.63,74.2,,,,,,,
O=C(/C=C/c1ccc(/C=C/C(=O)c2ccc(Cl)cc2)o1)NO,6.74,,98.1,1.35,,,2.01,15.7,2.6,6.03,Active,Active,Active,,,,
O=C(/C=C/c1ccc(/C=C/C(=O)c2ccc3ccccc3c2)o1)NO,9.93,,29.4,15.1,,,2.22,3.77,0.9,4.38,Active,Active,Active,Active,0.63,,
CN(C)c1ccc(/C=C/c2ccc(C(=O)NO)o2)cc1,31.7,,46.3,3.2,,,,49.1,0.97,50.6,Active,,,,,Active,
CC(C)c1ccc(C(=O)/C=C/c2ccc(/C=C/C(=O)NO)o2)cc1,35.9,,56.7,2.27,,,0.49,24.1,4.9,4.89,Active,Active,Active,,,,
O=C(/C=C/c1ccc(/C=C/C(=O)c2ccc(Cl)cc2Cl)o1)NO,13.5,,88.1,16.2,,,6.73,4.29,0.5,8.19,Active,,Active,Active,,,Active
O=C(CCCCCCC(=O)Nc1ccccc1C(=O)NO)Nc1ccccc1,63.5,,,8.17,,,2.69,0.59,1.01,0.55,,,,,0.042,,
O=C(NO)c1ccc(/C=C/c2ccc(O)cc2)o1,20.9,Active,86.4,21.8,Active,inactive,2.73,43.1,0.76,57.1,,,,,,,
O=C(/C=C/c1ccc(/C=C/C(=O)c2ccc(F)cc2)o1)NO,12,,,40.1,,,2.82,15,2,7.68,Active,Active,Active,Active,,,
O=C(/C=C/c1ccc(/C=C/C(=O)c2cc(Cl)ccc2Cl)o1)NO,48.3,,27.1,24.7,,,4.12,4.72,1.1,4.31,Active,Active,Active,,,,
Nc1ccccc1NC(=O)c1ccc(CNC(=O)OCc2cccnc2)cc1 [ENTINOSTAT],60.1,,,59.1,,,27.5,,,,,,,,,,
CC(=O)O[C@H]1C(=O)[C@@]2(C)[C@H]([C@H](OC(=O)c3ccccc3)[C@]3(O)C[C@H](OC(=O)[C@H](O)[C@@H](NC(=O)c4ccccc4)c4ccccc4)C(C)=C1C3(C)C)[C@]1(OC(C)=O)CO[C@@H]1C[C@@H]2O [PACLITAXEL],0.62,,13.1,2.73,,,,,,,,,,,,,
O=C(NO)c1ccc(/C=C/c2ccc3c(c2)OCO3)o1,33.6,,63.6,45.9,,,4.98,29.6,0.34,85.6,,,,,,,
Cc1ccc(C(=O)/C=C/c2ccc(/C=C/C(=O)NO)o2)cc1,16,,48.6,16,,,0.54,13.2,11.9,1.1,,,,Active,,,Active
COc1ccc2cc(C(=O)/C=C/c3ccc(/C=C/C(=O)NO)o3)ccc2c1,6.22,,,36.3,,,2.06,11,2.7,4.04,Active,,Active,Active,,,Active
O=C(NO)c1ccc(/C=C/c2cccc(Cl)c2Cl)o1,37.2,,23.6,39.2,,,3.39,25.3,0.51,49.3,,,,,,,
COc1cccc(/C=C/c2ccc(C(=O)NO)o2)c1O,,,,35.1,,,,50.1,1.17,42.8,,,,,,,
O=C(/C=C/c1ccc(/C=C/C(=O)c2cccc(Cl)c2)o1)NO,54.5,,18.9,9.6,,,1.51,12.6,1,12.9,Active,Active,Active,Active,,,
